# The source made the active and inactive calls. The calls are words filed in the database; no cut-off is given here.
# What was measured:
# [1] = test system: Oryctolagus cuniculus; experiment: Progestational activity in Clauberg rabbit at 10 mg/kg/day, po; type: functional, organism-based
# How it was run: (§1)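 Immature rabbit (Clauberg); uterine stimulation measured for progestational activity, and its antagonism for antiprogestational activity.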
# [2] = test system: Oryctolagus cuniculus; experiment: Antiprogestational activity in Clauberg rabbit at 10 mg/kg/day, po; type: functional, organism-based; how it was run: as §1
# [3] = target: T1, Progesterone receptor (Oryctolagus cuniculus) (UniProt P06186); experiment: Displacement of [3H]progesterone from rabbit progesterone receptor after 24 hrs at 0.1 nM to 10 mM
# T1 sequence (whole entry): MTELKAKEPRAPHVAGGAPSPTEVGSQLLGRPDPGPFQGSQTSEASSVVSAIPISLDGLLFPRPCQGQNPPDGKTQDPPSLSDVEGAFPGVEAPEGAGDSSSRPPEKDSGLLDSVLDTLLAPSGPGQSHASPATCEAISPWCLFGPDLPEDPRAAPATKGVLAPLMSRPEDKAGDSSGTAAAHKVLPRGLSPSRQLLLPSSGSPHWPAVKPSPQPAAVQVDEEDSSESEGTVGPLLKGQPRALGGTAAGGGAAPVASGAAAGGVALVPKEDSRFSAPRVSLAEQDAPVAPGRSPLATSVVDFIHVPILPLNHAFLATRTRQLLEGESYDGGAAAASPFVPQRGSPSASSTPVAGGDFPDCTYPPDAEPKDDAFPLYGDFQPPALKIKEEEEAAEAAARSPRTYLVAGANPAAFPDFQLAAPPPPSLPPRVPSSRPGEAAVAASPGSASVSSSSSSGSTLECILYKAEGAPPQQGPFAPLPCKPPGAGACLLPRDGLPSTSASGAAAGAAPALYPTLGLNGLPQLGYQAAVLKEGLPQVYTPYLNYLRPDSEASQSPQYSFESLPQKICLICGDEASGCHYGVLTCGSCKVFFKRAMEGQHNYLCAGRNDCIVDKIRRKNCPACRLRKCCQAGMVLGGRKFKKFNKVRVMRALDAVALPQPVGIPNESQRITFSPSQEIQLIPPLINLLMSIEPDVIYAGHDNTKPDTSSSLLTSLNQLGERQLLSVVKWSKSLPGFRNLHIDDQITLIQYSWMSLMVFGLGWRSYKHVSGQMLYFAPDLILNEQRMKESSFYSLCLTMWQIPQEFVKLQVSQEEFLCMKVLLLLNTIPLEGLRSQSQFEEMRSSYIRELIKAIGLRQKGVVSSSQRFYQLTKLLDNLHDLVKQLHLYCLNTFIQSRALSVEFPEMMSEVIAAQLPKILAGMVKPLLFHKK
# How it was run: (§2)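 Uterine cytosol from TE buffer (Tris-HCl, 1 mM EDTA, pH 7.4) homogenate by ultracentrifugation. Competitor 0.1 nM–10 mM with constant label ([3H]estradiol 6000 cpm or [3H]progesterone 20000 cpm), 24 h at 4 °C, started by cytosol addition. Bound label isolated; RBA derived against unlabeled estradiol or progesterone standard curves.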
# [4] = test system: Rattus norvegicus; experiment: Antiandrogenic activity in rat assessed as inhibition of androgen stimulation of ventral prostate at 30 mg/kg/day, sc; type: functional, organism-based; conditions: Prostate gland
# How it was run: (§3)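 Immature, castrated male rats; test compound assessed for ability to inhibit androgen stimulation of seminal vesicle, ventral prostate and levator ani weight.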
# [5] = test system: Rattus norvegicus; experiment: Antiuterotropic activity in rat assessed as D-estradiol-induced increase in uterine weight inhibition of at 5 mg/kg/day, sc administered for 3 days; type: functional, organism-based
# How it was run: (§4)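 Immature female rats, 45–55 g, given estradiol together with test compound daily for three consecutive days as sesame oil suspension (0.1 mL); vehicle-only controls. Uteri excised, cleaned and weighed to nearest 0.2 mg the day after last treatment.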
# [6] = test system: Rattus norvegicus; experiment: Antiandrogenic activity in rat assessed as inhibition of androgen stimulation of seminal vesicle at 30 mg/kg/day, sc; type: functional, organism-based; how it was run: as §3
# [7] = species: Oryctolagus cuniculus; experiment: Displacement of [3H]estradiol from rabbit estrogen receptor after 24 hrs at 0.1 nM to 10 mM; how it was run: as §2
# [8] = test system: Rattus norvegicus; experiment: Uterotropic activity in rat at 1 mg/kg/day, sc administered for 3 days relative to ethynylestradiol; conditions: Uterus
# [9] = test system: Rattus norvegicus; experiment: Antifertility activity in Sprague-Dawley rat assessed as no implantation at 4 mg/kg/day, sc administered for 5 days measured on day 10; type: functional, organism-based
# How it was run: (§5)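 Mated females dosed in sesame oil (0.1 mL) over 5 days from day 0 of pregnancy (sperm-positive day). Autopsy on day 10 of presumptive pregnancy; normal and resorbing fetuses counted. ED100 = dose (mg/kg/day) giving no implantation sites.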
# [10] = test system: Rattus norvegicus; experiment: Antiandrogenic activity in rat assessed as inhibition of androgen stimulation of levator ani weight at 30 mg/kg/day, sc; type: functional, organism-based; how it was run: as §3
# [11] = test system: Rattus norvegicus; experiment: Antifertility activity in Sprague-Dawley rat assessed as no implantation at 6.8 mg/kg/day, po administered for 5 days measured on day 10; type: functional, organism-based; how it was run: as §5
# [12] = test system: Rattus norvegicus; experiment: Uterotropic activity in po dosed rat administered for 3 days relative to ethynylestradiol; type: functional, Uterus
# How it was run: (§6)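 Immature female rats, 45–55 g, dosed daily for 3 days with sesame oil suspension (0.1 mL); vehicle controls. Uteri removed, cleaned, weighed (nearest 0.2 mg) next day. Expressed as percent activity relative to estradiol (sc) or ethynylestradiol (oral).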
# [13] = test system: Rattus norvegicus; experiment: Antiuterotropic activity in rat assessed as D-estradiol-induced increase in uterine weight inhibition of at 10 ug/kg/day, po administered for 3 days; type: functional, organism-based; how it was run: as §4
# [14] = test system: Oryctolagus cuniculus; experiment: Antiprogestational activity in Clauberg rabbit at 10 mg/kg/day, sc; type: functional, organism-based; how it was run: as §1
# [15] = test system: Oryctolagus cuniculus; experiment: Progestational activity in Clauberg rabbit at 10 mg/kg/day, sc; type: functional, organism-based; how it was run: as §1
# [16] = test system: Oryctolagus cuniculus; experiment: Antiprogestational activity in Clauberg rabbit at 20 mg/kg/day, sc; type: functional, organism-based; how it was run: as §1
# [17] = test system: Oryctolagus cuniculus; experiment: Progestational activity in Clauberg rabbit at 20 mg/kg/day, sc; type: functional, organism-based; how it was run: as §1
# [18] = test system: Rattus norvegicus; experiment: Antifertility activity in Sprague-Dawley rat assessed as no implantation at 10 mg/kg/day, sc administered for 5 days measured on day 10; type: functional, organism-based; how it was run: as §5
# [19] = test system: Rattus norvegicus; experiment: Antifertility activity in sc dosed Sprague-Dawley rat assessed as no implantation administered for 5 days measured on day 10; type: functional; how it was run: as §5
# [20] = test system: Rattus norvegicus; experiment: Uterotropic activity in sc dosed rat administered for 3 days relative to estradiol; type: functional, Uterus; how it was run: as §6
smiles,measurement,setting,value
C#C[C@]1(O)CC[C@H]2C[C@@H]3[C@@H](CCC4=CC(=O)CC[C@H]43)C[C@@]21C,Activity,[1],inactive
same,Activity,[2],inactive
same,RBA,[3],2
C[C@]12C[C@@H]3CCC4=C(CCC(=O)C4)[C@@H]3C[C@@H]1CC[C@@H]2O,Activity,[4],inactive
same,RBA,[3],< 0.4
same,Activity,[5],inactive
same,Activity,[6],inactive
same,RBA,[7],< 0.085
same,Activity,[8],inactive
same,Activity,[9],inactive
same,Activity,[10],inactive
C#C[C@]1(O)CC[C@H]2C[C@H]3c4ccc(O)cc4CC[C@H]3C[C@@]21C,Activity,[11],inactive
same,RBA,[3],< 0.4
same,relative binding affinity (RBA),[12],0.18
same,RBA,[7],4.4
same,Activity,[13],inactive
C[C@]12C[C@@H]3CCC4=CC(=O)CC[C@H]4[C@@H]3C[C@@H]1CC[C@@H]2O,Activity,[4],inactive
same,RBA,[3],< 0.4
same,Activity,[5],inactive
same,Activity,[6],inactive
same,RBA,[7],0.06
same,Activity,[8],inactive
same,Activity,[9],inactive
same,Activity,[10],inactive
CC(=O)[C@H]1CC[C@H]2C[C@@H]3[C@@H](CCC4CC(=O)C=C[C@H]43)C[C@@]21C (stereo partly specified),RBA,[3],1.9
same,Activity,[14],inactive
same,Activity,[15],inactive
CC(=O)[C@H]1CC[C@H]2C[C@@H]3[C@@H](CCC4=CC(=O)CC[C@H]43)C[C@@]21C,Activity,[16],inactive
same,RBA,[3],1.2
same,Activity,[17],inactive
COc1ccc2c(c1)CC[C@H]1C[C@@]3(C)C(=CC[C@@H]3OC(C)=O)C=C21,RBA,[3],< 0.4
same,RBA,[7],< 0.025
same,Activity,[18],inactive
C[C@]12C[C@@H]3CCc4cc(O)ccc4[C@@H]3C[C@@H]1CC[C@@H]2O,ED100,[19],1 mg/kg/day
same,relative binding affinity (RBA),[20],0.02
same,RBA,[7],2.9

# Source: ChEMBL document CHEMBL3272247, “Synthesis, antifertility activity, and protein binding affinity of 7(8 leads to 11 alpha)abeo steroids” (1977)
